According to ChEMBL document CHEMBL1811802, “Synthesis and significant cytostatic activity of 7-hetaryl-7-deazaadenosines” (J Med Chem, 2011):
Active and inactive are the calls of the source. The calls are words filed in the database; no cut-off is given here.

Legend:
[1] = test system: L1210; assay: Cytotoxicity against mouse L1210 cells after 3 days by MTT assay; format: functional, cell-based; conditions: L1210, 72 h
[2] = test system: DU-145; assay: Metabolic stability in human DU145 cells assessed as sodium ((2R,3S,4R,5R)-5-(4-amino-7H-pyrrolo[2,3-d]pyrimidin-7-yl)-3,4-dihydroxytetrahydrofuran-2-yl)methyl hydrogenphosphate-NMP formation per million of cells at 10 uM after 24 hrs by LC/MS/MS analysis; format: ADME, cell-based; conditions: du-145, 24 h
Procedure, shortened: (§1)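 Du145 seeded at 60% confluence in MEM/10% FBS; next day exposed to 10 μM compound for 6 or 24 h. Cells trypsinized, extracted in 70% MeOH, dried, resuspended in 1 mM ammonium phosphate pH 8.5. Nucleoside, NMP and NTP quantified by ion-pairing (dimethylhexylamine) LC/MS/MS against untreated-cell-extract standard curves; pmol per million cells.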

[3] = biological target: Adenosine kinase (Homo sapiens, UniProt P55263); assay: Inhibition of human ADK using [3H]-adenosine by scintillation counting
Adenosine kinase, sequence (P55263 whole entry): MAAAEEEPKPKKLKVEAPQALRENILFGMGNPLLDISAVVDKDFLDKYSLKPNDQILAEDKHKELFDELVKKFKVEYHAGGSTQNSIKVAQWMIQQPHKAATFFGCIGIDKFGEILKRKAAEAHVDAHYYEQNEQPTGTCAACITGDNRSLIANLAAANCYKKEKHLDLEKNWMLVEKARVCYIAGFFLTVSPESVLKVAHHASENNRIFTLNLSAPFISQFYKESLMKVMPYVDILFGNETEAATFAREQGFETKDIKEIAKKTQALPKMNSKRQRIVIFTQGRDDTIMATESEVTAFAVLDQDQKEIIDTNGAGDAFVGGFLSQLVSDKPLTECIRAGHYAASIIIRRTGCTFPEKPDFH

[4] = Antitumor activity against mouse P388D1 cells xenografted in DBA/2 mouse assessed as increase of mean survival days at 35 mg/kg, ip qd administered as 2 cycles on day 1 to 3 and day 8 to 10; conditions: route intraperitoneal
[5] = test system: HCT-15; assay: Cytostatic activity against human HCT15 cells after 5 days by SRB assay; format: functional; conditions: HCT-15, 120 h
Procedure, shortened: (§2)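 Cells seeded per line density, overnight at 37 °C; day-zero plate TCA-fixed. 5-fold serial dilutions added, 5-day incubation; TCA fixation, 0.057% SRB in 1% acetic acid 30 min, dye dissolved in 10 mM Tris pH 10.5, A500. Growth relative to day-zero and untreated; GIC50 from sigmoidal dose–response fit; mean of two independent experiments.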

[6] = Cytotoxicity against human NCI-H146 cells after 3 days by MTT assay; format: functional, cell-based; conditions: NCI-H146, 72 h
[7] = test system: LNCaP; assay: Cytotoxicity against human LNCAP cells after 3 days by MTT assay; format: functional, cell-based; conditions: 72 h
[8] = test system: PC-3; assay: Cytostatic activity against human PC3 cells after 5 days by SRB assay; format: functional; conditions: PC-3, 120 h; procedure, shortened: as §2
[9] = test system: SK-OV-3; assay: Cytotoxicity against human SKOV3 cells after 3 days by MTT assay; format: functional, cell-based; conditions: SK-OV-3, 72 h
[10] = Cytostatic activity against human Hs578 cells after 5 days by SRB assay; format: functional; conditions: Hs578, 120 h; procedure, shortened: as §2
[11] = test system: MAT-Ly-Lu; assay: Cytotoxicity against rat MAT-LyLu cells after 3 days by MTT assay; format: functional, cell-based; conditions: 72 h
[12] = test system: CCRF-CEM; assay: Inhibition of RNA synthesis in human CCRF-CEM cells assessed as BrU incorporation at 1 to 5 times GI50 after 1 hr by FACS analysis; format: functional, cell-based
Procedure, shortened: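 CCRF-CEM cultured as for cell cycle (1× or 5× GIC50), pulsed with 1 mM 5-bromouridine 30 min. Paraformaldehyde/NP-40 fixation, anti-BrdU antibody cross-reacting with BrU, FITC secondary, propidium iodide/RNase counterstain, flow cytometry at 488 nm.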

[13] = Cytotoxicity against human HeLaS3 cells after 3 days by XTT assay; format: functional, cell-based; conditions: HeLa S3, 72 h
Procedure, shortened: (§3)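 Suspension-grown cell lines, 3-day compound incubation; viability read by XTT metabolic assay; IC50 averaged from four independent experiments.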

[14] = test system: HCT-116; assay: Cytostatic activity against human HCT116 cells after 5 days by SRB assay; format: functional; conditions: HCT-116, 120 h; procedure, shortened: as §2
[15] = test system: HL-60; assay: Cytotoxicity against human HL60 cells after 3 days by XTT assay; format: functional, cell-based; conditions: HL-60, 72 h; procedure, shortened: as §3
[16] = Cytotoxicity against human MES-SA cells after 3 days by MTT assay; format: functional, cell-based; conditions: 72 h
[17] = test system: SK-MEL-2; assay: Cytotoxicity against human SK-MEL-2 cells after 3 days by MTT assay; format: functional, cell-based; conditions: SK-MEL-2, 72 h
[18] = test system: DU-145; assay: Metabolic stability in human DU145 cells assessed as sodium ((2R,3S,4R,5R)-5-(4-amino-7H-pyrrolo[2,3-d]pyrimidin-7-yl)-3,4-dihydroxytetrahydrofuran-2-yl)methyl hydrogentriphosphate-NTP formation per million of cells at 10 uM after 24 hrs by LC/MS/MS analysis; format: ADME, cell-based; conditions: du-145, 24 h; procedure, shortened: as §1
[19] = test system: EL4; assay: Cytotoxicity against mouse EL4 cells after 3 days by MTT assay; format: functional, cell-based; conditions: EL4, 72 h
[20] = test system: K562; assay: Cytotoxicity against human K562 cells after 3 days by MTT assay; format: functional, cell-based; conditions: K562, 72 h
[21] = test system: K562; assay: Cytotoxicity against human paclitaxel resistant K562 cells after 3 days by MTT assay; format: functional, cell-based; conditions: K562, 72 h

SMILES: Nc1ncnc2c1c(-c1cccs1)cn2[C@@H]1O[C@H](CO)[C@@H](O)[C@H]1O
- IC50 [1]: 115 nM
- Stability [2]: 64 pmol
- IC50 [3]: > 5000 nM
- MSD [4]: 15 days
- GI50 [5]: 11 nM
- IC50 [6]: > 10000 nM
- IC50 [7]: 18 nM
- GI50 [8]: 1620 nM
- IC50 [9]: > 10000 nM
- GI50 [10]: 12 nM
- IC50 [11]: 180 nM
- inhibition [12]: Active
- IC50 [13]: 20 nM
- GI50 [14]: 2.6 nM
- IC50 [15]: 950 nM
- IC50 [16]: 232 nM
- IC50 [17]: 1980 nM
- Stability [18]: 1.96 pmol
- IC50 [19]: 9300 nM
- IC50 [20]: 25 nM
- IC50 [21]: 47 nM
